Screens deposited in PubChem by several laboratories.
MPTP inh = mitochondrial permeability transition pore inhibitors, primary screen, biochemical, isolated mouse mitochondria, absorbance. Ca2+ swelling absorbance, 30 min. inhibition, % at 10 µM. actives 1.4% (n = 360,000);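 active = inhibition of 50% or more, scaled per plate between neutral and stimulator controls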;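 also: 0% = DMSO wells given calcium and 100% = 1 mM EGTA wells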
SMARCA2 activ = SMARCA2 (BRM) function activators, primary screen, cell-based, luminescence, high throughput; actives 1% (n = 370,000); MG213 cells, MMTV-luciferase reporter, dexamethasone, overnight; activation, % at 9.1 µM; in the data active = activation above about 7.8%;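 also: 0% = vehicle wells and 100% = reference activator wells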
MC4R antag cAMP = MC4R antagonists of cAMP signaling, primary screen, cell-based, TR-FRET, antagonist arm of biased-ligand search; MC4R-expressing cells, MTII-stimulated cAMP, LANCE TR-FRET; actives 0.48% (n = 360,000); inhibition, % at 6.5 µM; Melanocortin receptor 4 (Homo sapiens), P32245;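 active = inhibition above its plate's cutoff, the mean of tested wells on that plate plus 3 SD, cut at about 29% in these data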;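 also: 0% = Melanotan II alone and 100% = Melanotan II plus saturating MCL0020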
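material = U2OS cells stably expressing human melanocortin 4 receptor (MC4R) | also added = Melanotan II challenge | dosing = single nominal compound dose of 6.5 µM | detection = TR-FRET with Eu-cAMP and labeled anti-cAMP, 671 nm | replication = singlicate | timing = compound 30 min, challenge 1 h, detection 1 h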
ATG4B inhibitor = ATG4B protease inhibitors, primary screen, biochemical, fluorescence, uHTS | ATG4B cleavage of LC3-PLA2, NBD-HPC fluorescence, 1 h | actives 0.51% (n = 340,000) | inhibition, % at 8.33 µM | Cysteine protease ATG4B (Homo sapiens), Q9Y4P1; in the data active = inhibition above about 40%
Target sequence (Q9Y4P1 whole entry, looked up): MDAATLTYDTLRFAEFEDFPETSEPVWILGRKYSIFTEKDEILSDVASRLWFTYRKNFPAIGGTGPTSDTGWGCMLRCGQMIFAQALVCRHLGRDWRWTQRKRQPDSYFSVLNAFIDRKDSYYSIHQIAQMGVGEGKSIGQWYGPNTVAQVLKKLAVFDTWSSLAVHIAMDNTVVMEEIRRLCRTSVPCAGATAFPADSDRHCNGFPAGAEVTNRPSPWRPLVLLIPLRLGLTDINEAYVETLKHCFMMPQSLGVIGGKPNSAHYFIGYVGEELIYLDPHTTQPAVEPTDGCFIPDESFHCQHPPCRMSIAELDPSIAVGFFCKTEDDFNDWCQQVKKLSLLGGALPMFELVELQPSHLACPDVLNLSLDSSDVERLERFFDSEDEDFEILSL
MC4R barr agon = MC4R agonists recruiting beta-arrestin, primary screen, cell-based, luminescence, agonist arm of biased-ligand search | U2OS MC4R beta-arrestin complementation; percent of melanotan II response, DMSO zero | activation, % at 8.9 µM | actives 0.98% (n = 360,000);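 active = activation above a per-plate cutoff, the mean activation of sample wells on that plate plus 3 SD, cut at about 8% in these data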
SMARCA2 act conf = SMARCA2 (BRM) function activators, confirmation, cell-based, luminescence, triplicate; shares compounds with SMARCA2 activ; MG213 cells, MMTV-luciferase with dexamethasone, overnight; MG213 cells expressing E1A, Rb sequestered; DMSO wells 0%, reference activator 100%; activation, % at 9.1 µM; actives 30% (n = 3,500); AID 652260, 2013;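 active = activation above its plate's cutoff, the mean activation of tested wells plus 3 SD, cut at about 7.9% in these data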
GAL4-VP16 Luc = GAL4-VP16 luciferase reporter activation, counter-screen for SMARCA2 (BRM) activator project, cell-based, pG5luc, luminescence, high throughput; shares compounds with SMARCA2 activ; HEK293 GAL4-VP16 pG5luc reporter; scaled: DMSO wells 0%, SAHA wells 100%; activation, % at 9.1 µM; actives 41% (n = 3,500); AID 686939, 2013;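 active = activation above the solvent-only control well mean plus 3 SD, averaged across control plates, cut at about 5.2% in these data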
Numbers without * were called inactive. Only some compounds are listed: those with a hit (about 4.1% of all), similar ones and a draw of the others.

How did Cc1cccc(C(=O)N[C@H](C(=O)Nc2ncc(C)s2)C(C)C)c1 do in these assays?
MPTP inh: -1; SMARCA2 activ: 27*; MC4R antag cAMP: 10; ATG4B inhibitor: 7; MC4R barr agon: -1; SMARCA2 act conf: 26*; GAL4-VP16 Luc: 0

How did CC1CCCC(C)N1CCCNC(=O)CN1C(=O)c2cccnc2Oc2ccc(Cl)cc21 (stereo unspecified) do in these assays?
MPTP inh: -1; SMARCA2 activ: 8.9*; MC4R antag cAMP: 0; ATG4B inhibitor: -6; MC4R barr agon: -1; SMARCA2 act conf: -1; GAL4-VP16 Luc: 1

Results for COC(=O)C1CN(C2CC2)CCS(=O)(=O)N1Cc1cn(Cc2ccccc2)nn1 (stereo unspecified) ?
SMARCA2 activ: -3

What do the screens show for `CCOc1ccc(-n2c(SCC(=O)NN=Cc3ccc(C(=O)O)cc3)nnc2-c2cccnc2)cc1`?
SMARCA2 activ: -2

What do the screens show for `O=C(Nc1cc2c(cc1Br)OCCO2)c1cccs1`?
MPTP inh: 0; SMARCA2 activ: 10*; MC4R antag cAMP: -3; ATG4B inhibitor: -2; MC4R barr agon: 0; SMARCA2 act conf: 3; GAL4-VP16 Luc: 9.0*

What do the screens show for `COc1ccc(NC(=O)Nc2nnc(C(C)(C)C)s2)cc1`?
MPTP inh: 13; SMARCA2 activ: 3; MC4R antag cAMP: 12; ATG4B inhibitor: -7; MC4R barr agon: 2

How did Brc1ccc(/C=C/C=N/Nc2nc3ccccc3s2)cc1 do in these assays?
MPTP inh: 5; SMARCA2 activ: 13*; MC4R antag cAMP: 10; ATG4B inhibitor: 9; MC4R barr agon: 7; SMARCA2 act conf: 6; GAL4-VP16 Luc: 8.7*

Results for COc1ccc(/C=C(/C(=O)c2cccs2)N2C=CC=CC2=C(C#N)C#N)cc1 ?
MPTP inh: -2; SMARCA2 activ: 15*; MC4R antag cAMP: 8; ATG4B inhibitor: -12; MC4R barr agon: -3; SMARCA2 act conf: -14; GAL4-VP16 Luc: 11*

How did Cc1ccc(Nc2nc3ccccc3[nH]2)nc1 do in these assays?
MPTP inh: -1; SMARCA2 activ: 8.7*; MC4R antag cAMP: 4; ATG4B inhibitor: -9; MC4R barr agon: -2; SMARCA2 act conf: 7; GAL4-VP16 Luc: 19*

How did COC(=O)[C@]12C[C@H](CC(=O)NCCC(C)C)C(=O)N(Cc3ccco3)C1=C[C@H](C1CCCC1)O[C@@H]2C do in these assays?
SMARCA2 activ: -1

What do the screens show for `COc1ccc(Cl)cc1C(=O)NNC(=O)c1cccs1`?
MPTP inh: 0; SMARCA2 activ: 12*; MC4R antag cAMP: 1; ATG4B inhibitor: 7; MC4R barr agon: 1; SMARCA2 act conf: 2; GAL4-VP16 Luc: 5

How did CC(C)(C)c1ccc(C(=O)N2CCNCC2)cc1 do in these assays?
MPTP inh: -1; SMARCA2 activ: -4; MC4R antag cAMP: 9; ATG4B inhibitor: -6; MC4R barr agon: 0

Results for CCOC(=O)C1=C(C)N=c2s/c(=C3\C(=O)Nc4ccccc43)c(=O)n2C1c1ccc2c(c1)OCO2 (stereo unspecified) ?
MPTP inh: 3; SMARCA2 activ: 11*; MC4R antag cAMP: 14; ATG4B inhibitor: -8; MC4R barr agon: -2; SMARCA2 act conf: -2; GAL4-VP16 Luc: 0

What do the screens show for `CC(=NNC(=O)CSc1nnc(-c2ccc(C(C)(C)C)cc2)n1-c1ccccc1)c1cccc2ccccc12`?
SMARCA2 activ: -5

How did CC1(C(=O)Nc2cnc3ccccc3c2)CCN1Cc1ccc2ccccc2c1 (stereo unspecified) do in these assays?
MPTP inh: 1; SMARCA2 activ: 12*; MC4R antag cAMP: 3; MC4R barr agon: 1; SMARCA2 act conf: -2; GAL4-VP16 Luc: 1

What do the screens show for `Cc1ccc(-c2nnc(SCC(=O)c3ccc(O)c(O)c3)n2-c2ccc(Cl)cc2)cc1`?
SMARCA2 activ: -4

How did O=C(CS(=O)(=O)c1ccccc1)N1CCc2ccccc21 do in these assays?
MPTP inh: 0; SMARCA2 activ: 10*; MC4R antag cAMP: 13; ATG4B inhibitor: -7; MC4R barr agon: -2; SMARCA2 act conf: 8.5*; GAL4-VP16 Luc: 9.8*

Results for FC(F)Oc1ccc(NC(=S)Nn2cnnc2)cc1 ?
MPTP inh: 1; SMARCA2 activ: -1; MC4R antag cAMP: -1; ATG4B inhibitor: -2; MC4R barr agon: -2

Results for Cc1ccc(S(=O)(=O)N2CCOCC2)cc1C(=O)OCC(=O)c1c(N)n(C)c(=O)n(C)c1=O ?
MPTP inh: -2; SMARCA2 activ: -5; MC4R antag cAMP: 0; ATG4B inhibitor: -7; MC4R barr agon: -3

How did CCCN1CCCCC(NC(C)=O)C1=O (stereo unspecified) do in these assays?
SMARCA2 activ: -1

Results for Cc1nc(-c2ccccc2)sc1-c1ccn[nH]1 ?
MPTP inh: -3; SMARCA2 activ: 12*; MC4R antag cAMP: -5; ATG4B inhibitor: -4; MC4R barr agon: -3; SMARCA2 act conf: 14*; GAL4-VP16 Luc: 13*

How did CC(C)(C)SCCNC(=O)/C=C/c1ccccc1 do in these assays?
MPTP inh: 1; SMARCA2 activ: 8.1*; MC4R antag cAMP: 22; ATG4B inhibitor: -1; MC4R barr agon: 3; SMARCA2 act conf: 6; GAL4-VP16 Luc: 5

What do the screens show for `O=C(CSc1nc2ccc(Cl)cc2[nH]1)NCc1ccco1`?
MPTP inh: 1; SMARCA2 activ: 0; MC4R antag cAMP: 7; ATG4B inhibitor: 13; MC4R barr agon: -1

How did CCCCOCCCNC(=O)C[C@@H]1C(=O)N(CCc2ccc(Cl)cc2)C2=CCCC[C@]21C(=O)OCC do in these assays?
SMARCA2 activ: -2

How did O=C(Cc1cccs1)NCc1cccc(Br)c1 do in these assays?
MPTP inh: 0; SMARCA2 activ: 9.2*; MC4R antag cAMP: 7; ATG4B inhibitor: -8; MC4R barr agon: 0; SMARCA2 act conf: 4; GAL4-VP16 Luc: 7.8*
